What was measured:
[1] = Pharmacokinetic/pharmacodynamic analysis of phospho-ALK; assay type: in vivo, mice; conditions: SCID/beige, mouse, plasma, oral
[2] = target: EML4-ALK G1202R/L1196M fusion phosphorylation (Homo sapiens, UniProt Q9HC35+Q9UM73, G1202R/L1196M); assay: as above; assay type: in vivo, mice; conditions: mouse, read-out: phosphorylation inhibition of EML4-ALK G1202R/L1196M fusion
[3] = Pharmacokinetics and brain distribution after repeat oral administration; assay type: in vivo; conditions: male Sprague Dawley rats; single oral administration
How it was run: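 Male Sprague Dawley rats received 10 mg/kg orally once daily for 7 consecutive days. Plasma concentration profiles were determined on days 1 and 7. On day 7, terminal samples of plasma, cerebrospinal fluid and brain tissue were collected 1, 4 and 24 h postdose and analyzed by LC/MS-MS. Brain tissue levels were compared with plasma levels.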

[4] = Free; assay type: in vivo, mice; conditions: SCID/beige, mouse, plasma, oral, 5 mg/kg
[5] = patients; ref FDA label; cited from earlier work
[6] = ref FDA label; cited from earlier work
[7] = test system: ALK(G1202R); conditions: cited from earlier work

Compound: CC1(C)COc2ccc(F)cc2CN2c3nc4c(cnn4cc3OC[C@H]2C(F)F)C(=O)N1 [TPX-0131, (4S)-4-(difluoromethyl)-8-fluoro-13,13-dimethyl-3,4,13,14-tetrahydro-6H-18,1-(metheno)[1,4]oxazino[3,4-i]pyrazolo[4,3-f][1,4,8,10]benzoxatriazacyclotridecin-15(12H)-one]
- concentration at 2 h [1]: 19.5 nM
- inhibition at 0.0195 µM [2]: > 90%
- absorption [3]: rapid absorption
- elimination half-life [3]: long elimination half-life

Compound: C[C@H]1Oc2cc(cnc2N)-c2c(nn(C)c2C#N)CN(C)C(=O)c2ccc(F)cc21 [Lorlatinib, lorlatinib]
- concentration at 12 h [4]: 358 nM
- AUC0–24h [5]: 5650 ng·h/mL
- Cave unbound exposure [5]: approximately 155 nmol/L
- plasma protein binding [6]: 66%

— article PMC9398166 (Molecular Cancer Therapeutics, 2021)
